Experimental data published in ChEMBL document CHEMBL1145785, “Design, synthesis, and structure-activity relationships of alkylcarbamic acid aryl esters, a new class of fatty acid amide hydrolase inhibitors” (J Med Chem, 2003).

Columns and labels:
[1] = molecular target: T1, Fatty-acid amide hydrolase 1 (Rattus norvegicus, UniProt P97612); assay: Inhibition of [3H]anandamide binding to fatty acid amide hydrolase of rat brain membrane
T1 sequence (P97612 whole entry): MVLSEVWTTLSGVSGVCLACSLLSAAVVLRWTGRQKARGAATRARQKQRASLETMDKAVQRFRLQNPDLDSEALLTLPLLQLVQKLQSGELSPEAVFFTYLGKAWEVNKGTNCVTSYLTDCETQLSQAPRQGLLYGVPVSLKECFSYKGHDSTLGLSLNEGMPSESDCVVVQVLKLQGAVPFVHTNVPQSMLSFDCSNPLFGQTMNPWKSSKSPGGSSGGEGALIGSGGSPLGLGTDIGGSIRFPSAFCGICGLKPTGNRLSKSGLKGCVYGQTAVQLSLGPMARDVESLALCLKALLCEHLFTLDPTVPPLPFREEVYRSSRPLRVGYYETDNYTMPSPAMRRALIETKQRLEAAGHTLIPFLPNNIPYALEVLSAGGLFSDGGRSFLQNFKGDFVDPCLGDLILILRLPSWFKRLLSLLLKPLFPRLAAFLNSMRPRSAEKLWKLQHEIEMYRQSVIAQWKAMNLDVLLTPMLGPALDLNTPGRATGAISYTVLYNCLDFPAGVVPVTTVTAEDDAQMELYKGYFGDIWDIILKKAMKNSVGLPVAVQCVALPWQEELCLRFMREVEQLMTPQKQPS
Procedure, shortened: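 Membrane fractions prepared from rat brain homogenates; FAAH activity measured as hydrolysis of anandamide[ethanolamine-3H] (60 Ci/mmol) as substrate. Value reported as half-maximal inhibitory concentration (IC50) of FAAH activity.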

[2] = molecular target: T1, Fatty-acid amide hydrolase 1; assay: Fatty acid amide hydrolase inhibitory activity in rat brain membrane using [3H]anandamide as a substrate; type: cell membranes
Procedure, shortened: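 Membrane fractions prepared from rat brain homogenates. FAAH activity measured as hydrolysis of [3H]anandamide, radiolabelled on the ethanolamine (60 Ci/mmol), used as substrate. IC50 taken as the half-maximal concentration for inhibition of hydrolysis.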

Row | Structure (SMILES) | IC50 [1] | IC50 [2]
1 | O=C(NC1CCCCC1)Oc1ccc(/C=C\c2ccccc2)cc1 | 0.263 µM | 0.266 µM
2 | CCCCNC(=O)Oc1ccc2cc(Br)ccc2c1 | 0.759 µM | –
3 | O=C(NC1CCCCC1)Oc1ccc2cccc(Br)c2c1 | 0.174 µM | 0.174 µM
4 | CCNC(=O)Oc1ccc(C)cc1 | – | > 30 µM
5 | CCCCNC(=O)Oc1ccc(F)cc1 | 11.5 µM | 11.5 µM
6 | Cc1ccc(OC(=O)NC2CCCCC2)cc1 | 5.37 µM | –
7 | O=C(NC1CCCCC1)Oc1cccc(-c2ccccc2)c1 | 0.0631 µM | –
8 | S=C(NC1CCCCC1)Oc1ccc2ccccc2c1 | – | > 30 µM
9 | S=C(NC1CCCCC1)Sc1ccc2ccccc2c1 | – | > 30 µM
10 | CCCCCc1cccc(OC(=O)NC2CCCCC2)c1 | 0.186 µM | 0.188 µM
11 | CCCCNC(=O)Oc1ccc(OCc2ccccc2)cc1 | 0.389 µM | 0.39 µM
12 | O=C(NC1CCCCC1)Oc1ccc(-c2ccccc2)cc1 | 2.29 µM | –
13 | O=C(Cc1ccc2ccccc2c1)NC1CCCCC1 | – | > 30 µM
14 | CCCCCCOC(=O)NC1CCCCC1 | – | 3.76 µM
15 | O=C(NC1CCCCC1)Oc1ccc(/C=C/c2ccccc2)cc1 | 3.31 µM | –
16 | O=C(NC1CCCCC1)Oc1ccc2ccccc2c1 | 0.324 µM | –
17 | Cc1cccc(OC(=O)NC2CCCCC2)c1 | 0.813 µM | 0.808 µM
18 | O=C(NC1CCCCC1)Oc1ccccc1 | 3.8 µM | 3.78 µM
19 | O=C(Nc1cccc(-c2ccccc2)c1)OC1CCCCC1 | – | > 30 µM
20 | O=C(NC1CCCCC1)OCCCCCc1ccccc1 | – | > 30 µM
21 | CNC(=O)Oc1ccc2ccccc2c1 | – | 18.3 µM
22 | O=C(Nc1ccc2ccccc2c1)NC1CCCCC1 | – | > 30 µM
23 | O=C(NC1CCCCC1)Sc1ccc2ccccc2c1 | – | 15.6 µM
24 | CCc1ccc2cc(OC(=O)NC3CCCCC3)ccc2c1 | 3.55 µM | 3.53 µM
25 | S=C(Nc1ccc2ccccc2c1)NC1CCCCC1 | – | > 30 µM
26 | CNC(=O)Oc1cccc2ccccc12 [CARBARIL] | – | > 30 µM
